Laboratory results as given in ChEMBL document CHEMBL1140098, “Dipeptide boronic acid inhibitors of dipeptidyl peptidase IV: determinants of potency and in vivo efficacy and safety” (J Med Chem, 2008).

Key:
[1] = test system: Rattus norvegicus; assay: Toxicity in po dosed Sprague-Dawley rat assessed as maximum tolerated dose relative to Val-boroPro; assay type: organism-based; conditions: in vivo
[2] = test system: Mus musculus; assay: Reduction of glucose level in po dosed C57BL/6 mouse by oral glucose tolerance test; assay type: functional, organism-based
Procedure, shortened: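 Male C57BL/6 mice, 7-8 per group, fasted 20 h, given vehicle or inhibitor by oral gavage at various doses. Oral glucose challenge (5 g/kg) 60 min later. Blood glucose read at 5 time points over 120 min.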

[3] = test system: Rattus norvegicus; assay: Inhibition of DPP4 in po dosed Sprague-Dawley rat plasma after 24 hrs; assay type: functional, organism-based
Procedure, shortened: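 Sprague-Dawley rats, 4-6 per inhibitor, single oral gavage dose across a dose range. Plasma DPP-IV activity sampled 6 times over 24 h post-dose. Percent change derived by comparing each treated sample's plasma activity with its own predose activity.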

[4] = Toxicity in po dosed Sprague-Dawley rat assessed as maximum tolerated dose; assay type: organism-based; conditions: in vivo
Procedure, shortened: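 Sprague-Dawley rats given escalating single doses; animals observed for adverse signs; lethargic or dead animals necropsied; maximum tolerated dose taken as the highest dose without adverse effects.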

[5] = test system: Rattus norvegicus; assay: Inhibition of DPP4 in Sprague-Dawley rat plasma at 6 mg/kg, po after 4 hrs; conditions: read-out: INH
[6] = Therapeutic index, ratio of MTD to drug level causing maximal reduction of glucose AUC in po dosed Sprague-Dawley rat; conditions: in vivo
[7] = target: Dipeptidyl peptidase 4 (Homo sapiens, UniProt P27487); assay: Inhibition of human placental DPP4
Sequence of Dipeptidyl peptidase 4 (P27487 whole entry): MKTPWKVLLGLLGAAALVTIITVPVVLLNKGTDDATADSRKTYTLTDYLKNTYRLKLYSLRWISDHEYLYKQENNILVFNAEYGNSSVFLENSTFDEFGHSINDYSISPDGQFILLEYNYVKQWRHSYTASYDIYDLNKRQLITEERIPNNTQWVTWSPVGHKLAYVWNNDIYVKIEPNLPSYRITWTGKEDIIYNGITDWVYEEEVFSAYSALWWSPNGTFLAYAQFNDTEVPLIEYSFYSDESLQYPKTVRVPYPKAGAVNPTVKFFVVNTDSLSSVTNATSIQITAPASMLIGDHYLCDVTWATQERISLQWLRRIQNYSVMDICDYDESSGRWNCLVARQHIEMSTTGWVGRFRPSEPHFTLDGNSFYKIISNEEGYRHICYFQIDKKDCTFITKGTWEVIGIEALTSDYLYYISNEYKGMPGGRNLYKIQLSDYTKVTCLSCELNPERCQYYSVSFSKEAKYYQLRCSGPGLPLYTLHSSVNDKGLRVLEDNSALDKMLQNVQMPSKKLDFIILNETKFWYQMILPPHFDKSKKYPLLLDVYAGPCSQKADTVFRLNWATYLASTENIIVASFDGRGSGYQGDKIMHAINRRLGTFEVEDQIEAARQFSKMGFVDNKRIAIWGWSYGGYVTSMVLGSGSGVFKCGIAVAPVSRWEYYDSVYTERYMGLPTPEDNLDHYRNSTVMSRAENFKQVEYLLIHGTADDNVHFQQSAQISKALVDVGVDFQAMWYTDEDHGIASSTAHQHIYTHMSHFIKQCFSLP

Structure (SMILES) | Activity [1] | Activity [2] | Activity [3] | MTD [4] [mg/kg] | inhibition in vivo at 6 mg/kg [5] [%] | selectivity ratio [6] | Ki [7] [nM]
C[C@H](N)C(=O)N1CCC[C@H]1B(O)O | 200 | Dose-dependent effect | Dose-dependent effect |  |  |  | 
C[C@H](NC(=O)[C@@H](N)CCC(=O)O)B(O)O | 20000 | Dose-dependent effect | Dose-dependent effect | > 500 | 80 |  | 
CC[C@H](C)[C@H](N)C(=O)N1CCSC1 | > 28000 |  |  | > 700 |  | > 35 | 
CC(C)[C@H](N)C(=O)N1CCC[C@H]1B(O)O [TALABOSTAT] | 1 | Dose-dependent effect | Dose-dependent effect |  |  |  | 
CC[C@@H](C)[C@H](N)C(=O)N1CCSC1 | < 12000 |  |  | < 300 |  | < 15 | 
CC(=O)N[C@H](C(=O)N1CCC[C@H]1B(O)O)C(C)C |  |  |  |  |  |  | 3300
NCC(=O)N1CCC[C@H]1B(O)O |  |  |  |  |  |  | 0.4
N[C@@H](CCC(=O)O)C(=O)N1CCC[C@H]1B(O)O |  |  |  |  |  |  | 1.8
